Active and inactive are the calls of the source. The rule behind the calls is not given here.
Assays:
[1] = Inhibition of Plasmodium falciparum thioredoxin reductase in presence of 34 uM thioredoxin 2 substrate
How it was run: (§1)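 Direct assay at 25 °C, NADPH oxidation at 340 nm, 100 μM NADPH, 1% DMSO; six to eight inhibitor levels 0–100 μM, duplicate. TR: 100 μM TS2, 100 mM phosphate pH 7.0. GR (human): 500 or 50 μM GSSG, 100 mM potassium phosphate pH 7.0, 200 mM KCl. P. falciparum TrxR: 34 μM D. melanogaster thioredoxin-2, 100 mM phosphate pH 7.4, 2 mM EDTA.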

[2] = Inhibition of Plasmodium falciparum thioredoxin reductase after 5 min pre-incubation with NADPH in presence of 34 uM thioredoxin 2 substrate
How it was run: (§2)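 Enzyme (T. cruzi TR, human GR or P. falciparum TrxR) preincubated 5 min at 25 °C with 160 μM NADPH and 0–20 μM inhibitor, 2% DMSO, 50 μL; 5 μL aliquot into respective standard assay with substrate at 5× Km (100 μM TS2, 500 μM GSSG, 34 μM thioredoxin-2), residual activity at 340 nm.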

[3] = system: Leishmania donovani; test: Antiparasitic activity against Leishmania donovani MHOM/ET/67/HU3 intracellular amastigotes; assay type: functional; settings: read-out: ED50 (the source's name)
[4] = system: Trypanosoma brucei rhodesiense; test: Antiparasitic activity against Trypanosoma brucei rhodesiense STIB900 blood stream form; assay type: functional; settings: read-out: ED50 (the source's name)
How it was run: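 Bloodstream-form parasites treated for 3 days; viability by tetrazolium salt colorimetric assay with pentamidine isethionate reference; ED50 derived by sigmoidal regression.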

[5] = system: Trypanosoma cruzi; test: Antiparasitic activity against Trypanosoma cruzi MHOM/CL/00/Tulahuan-LacZ intracellular amastigotes; assay type: functional; settings: read-out: ED50 (the source's name)
[6] = system: Plasmodium falciparum; test: Antiparasitic activity against chloroquine-sensitive Plasmodium falciparum 3D7 in erythrocytes; assay type: functional; settings: read-out: ED50 (the source's name)
[7] = Cytotoxicity against human KB cells by Alamar blue assay; assay type: cell-based; settings: read-out: ED50 (the source's name)
How it was run: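 Human oral pharyngeal carcinoma KB cells; Alamar Blue read-out with podophyllotoxin positive control; ED50 calculated relative to blanks and untreated controls.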

[8] = Toxicity in macrophages at >=156 uM; assay type: cell-based; settings: human, macrophage
[9] = target: Trypanothione reductase (Trypanosoma cruzi) (UniProt P28593); test: Inhibition of reduced Trypanosoma cruzei trypanothione reductase at freshly prepared 100 uM
Chain of Trypanothione reductase (Trypanosoma cruzi) (P28593 whole entry, looked up): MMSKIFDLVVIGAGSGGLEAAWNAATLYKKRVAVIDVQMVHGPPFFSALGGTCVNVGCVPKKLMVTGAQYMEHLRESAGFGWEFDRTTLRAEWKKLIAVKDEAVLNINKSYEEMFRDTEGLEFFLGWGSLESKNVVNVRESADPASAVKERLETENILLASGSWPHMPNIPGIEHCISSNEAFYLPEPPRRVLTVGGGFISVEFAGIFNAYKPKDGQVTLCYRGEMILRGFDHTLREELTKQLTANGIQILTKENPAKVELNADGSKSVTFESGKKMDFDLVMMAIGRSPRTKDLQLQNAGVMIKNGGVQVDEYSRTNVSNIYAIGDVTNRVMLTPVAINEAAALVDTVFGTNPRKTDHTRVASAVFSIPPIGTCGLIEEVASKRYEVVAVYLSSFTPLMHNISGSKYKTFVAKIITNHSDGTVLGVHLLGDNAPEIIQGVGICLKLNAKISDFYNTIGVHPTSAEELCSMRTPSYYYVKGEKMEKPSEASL
How it was run: (§3)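 Recombinant T. cruzi TR (0.5 μM) preincubated at 25 °C with inhibitor, with or without 200 μM NADPH, in 40 mM HEPES, 1 mM EDTA, pH 7.5; 5 μL aliquots taken over time into standard assay (100 μM NADPH, 110 μM TS2, A340 decrease). Inhibitor from fresh or stored DMSO stock (stored at 4 °C); half-time at 100 μM. Controls: enzyme+NADPH+DMSO, enzyme+inhibitor without NADPH.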

[10] = target: T1, Trypanothione reductase (Trypanosoma cruzi, UniProt P28593); test: Inhibition of Trypanosoma cruzi trypanothione reductase in presence of 100 uM TS2 substrate; how it was run: as §1
T1 sequence (P28593 whole entry): as the sequence (P28593 whole entry, looked up) above

[11] = target: T1, Trypanothione reductase; test: Inhibition of Trypanosoma cruzi trypanothione reductase after 5 mins pre-incubation with NADPH in presence of 100 uM TS2 substrate; how it was run: as §2
[12] = target: T2, Glutathione reductase, mitochondrial (Homo sapiens, UniProt P00390); test: Inhibition of human glutathione reductase in presence of 500 uM GSSG substrate; how it was run: as §1
T2 sequence (P00390 whole entry): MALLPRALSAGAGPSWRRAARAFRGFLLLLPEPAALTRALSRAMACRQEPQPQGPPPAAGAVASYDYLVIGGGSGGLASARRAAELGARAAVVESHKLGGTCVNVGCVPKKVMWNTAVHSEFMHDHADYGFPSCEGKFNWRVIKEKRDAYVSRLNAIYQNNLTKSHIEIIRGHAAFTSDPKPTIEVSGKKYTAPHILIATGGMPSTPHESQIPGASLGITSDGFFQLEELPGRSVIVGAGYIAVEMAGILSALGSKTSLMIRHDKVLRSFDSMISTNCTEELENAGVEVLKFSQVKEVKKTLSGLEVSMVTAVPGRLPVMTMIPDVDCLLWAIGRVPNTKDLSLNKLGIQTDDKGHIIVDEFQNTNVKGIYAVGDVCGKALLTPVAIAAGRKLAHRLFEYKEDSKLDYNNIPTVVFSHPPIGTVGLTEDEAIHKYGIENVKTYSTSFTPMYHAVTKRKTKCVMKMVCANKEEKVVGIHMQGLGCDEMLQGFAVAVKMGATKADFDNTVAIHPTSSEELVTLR

[13] = target: T2, Glutathione reductase, mitochondrial; test: Inhibition of human glutathione reductase in presence of 50 uM GSSG substrate; how it was run: as §1
[14] = target: T2, Glutathione reductase, mitochondrial; test: Inhibition of human glutathione reductase after 5 mins pre-incubation with NADPH in presence of 500 uM GSSG substrate; how it was run: as §2
[15] = target: Trypanothione reductase (Trypanosoma cruzi) (UniProt P28593); test: Inactivation of Trypanosoma cruzei trypanothione reductase at 200 uM; how it was run: as §3
[16] = target: Trypanothione reductase (Trypanosoma cruzi) (UniProt P28593); test: Inhibition of Trypanosoma cruzei reduced trypanothione reductase at 100 uM; how it was run: as §3
[17] = target: Trypanothione reductase (Trypanosoma cruzi) (UniProt P28593); test: Inhibition of Trypanosoma cruzei reduced trypanothione reductase at 5 uM freshly prepared compound within less than 5 mins; how it was run: as §3
[18] = target: Trypanothione reductase (Trypanosoma cruzi) (UniProt P28593); test: Inhibition of Trypanosoma cruzei trypanothione reductase at 5 uM stored compound within 5 mins; how it was run: as §3
[19] = target: Trypanothione reductase (Trypanosoma cruzi) (UniProt P28593); test: Inactivation of Trypanosoma cruzei reduced trypanothione reductase at 100 uM freshly prepared compound; parameters: scale not given: the % may be the effect or the level left; how it was run: as §3
[20] = target: Trypanothione reductase (Trypanosoma cruzi) (UniProt P28593); test: Inactivation of Trypanosoma cruzei reduced trypanothione reductase at 100 uM stored compound; parameters: scale not given: the % may be the effect or the level left; how it was run: as §3

| Compound | EC50 [3] | EC50 [4] | EC50 [5] | EC50 [6] | CC50 [7] | T1/2 [9] | further results |
| --- | --- | --- | --- | --- | --- | --- | --- |
| C=CC(=O)/C=C/c1ccccc1Cl | 68 µM | 1900 nM | 12.5 µM | 46.7 µM | 1230 µM | < 0.75 min | IC50 [1]: 3.7 µM; IC50 [2]: 400 nM; Activity [8]: Toxic; IC50 [10]: 8 µM; IC50 [11]: 2000 nM; IC50 [12]: 190 µM; IC50 [13]: 18.5 µM; IC50 [14]: 5 µM |
| CN(C)CC(C)(C)C(=O)/C=C/c1ccccc1Cl |  |  |  |  |  |  | Activity [15]: inactive |
| O=C1C=CC(c2ccccc2Cl)C1 (centres undefined) |  |  |  |  |  |  | Activity [16]: inactive |
| O=C(Cn1ccnc1[N+](=O)[O-])NCc1ccccc1 [BENZNIDAZOLE] |  |  | 4.2 µM |  |  |  |  |
| O=C(/C=C/c1ccccc1Cl)CCN1CCCCC1 | 13 µM | 800 nM | 11.8 µM | 16.2 µM | 7.3 µM | 7.5 min |  |
| CCN(CC)CCCC(C)Nc1ccnc2cc(Cl)ccc12 (centres undefined) [CHLOROQUINE] |  |  |  | 0.0058 µM |  |  |  |
| COc1cc([C@@H]2c3cc4c(cc3[C@H](O)[C@H]3COC(=O)[C@H]23)OCO4)cc(OC)c1OC [PODOFILOX] |  |  |  |  | 0.07 µM |  |  |
| CN(C)CCC(=O)/C=C/c1ccccc1Cl | 41.6 µM | 1800 nM | 8.7 µM | 27 µM | 14.2 µM | 8.6 min | inhibition [17]: 30%; inhibition [18]: 70%; Activity [19]: > 99%; Activity [20]: > 99% |
| N=C(N)c1ccc(OCCCCCOc2ccc(C(=N)N)cc2)cc1 [PENTAMIDINE] | 28.9 µM | 0.1 nM | 4.2 µM |  |  |  |  |
| O=C(/C=C/c1ccccc1Cl)CCN1CCOCC1 |  |  |  |  |  | 2 min |  |
